Consider 27 compounds from ChEMBL document CHEMBL1145193, “Identification of substituted 6-amino-4-phenyltetrahydroquinoline derivatives: potent antagonists for the follicle-stimulating hormone receptor” (J Med Chem, 2005).

The first experiment has as its target T1, Follicle-stimulating hormone receptor (Rattus norvegicus, UniProt P20395).
T1 sequence (P20395 whole entry): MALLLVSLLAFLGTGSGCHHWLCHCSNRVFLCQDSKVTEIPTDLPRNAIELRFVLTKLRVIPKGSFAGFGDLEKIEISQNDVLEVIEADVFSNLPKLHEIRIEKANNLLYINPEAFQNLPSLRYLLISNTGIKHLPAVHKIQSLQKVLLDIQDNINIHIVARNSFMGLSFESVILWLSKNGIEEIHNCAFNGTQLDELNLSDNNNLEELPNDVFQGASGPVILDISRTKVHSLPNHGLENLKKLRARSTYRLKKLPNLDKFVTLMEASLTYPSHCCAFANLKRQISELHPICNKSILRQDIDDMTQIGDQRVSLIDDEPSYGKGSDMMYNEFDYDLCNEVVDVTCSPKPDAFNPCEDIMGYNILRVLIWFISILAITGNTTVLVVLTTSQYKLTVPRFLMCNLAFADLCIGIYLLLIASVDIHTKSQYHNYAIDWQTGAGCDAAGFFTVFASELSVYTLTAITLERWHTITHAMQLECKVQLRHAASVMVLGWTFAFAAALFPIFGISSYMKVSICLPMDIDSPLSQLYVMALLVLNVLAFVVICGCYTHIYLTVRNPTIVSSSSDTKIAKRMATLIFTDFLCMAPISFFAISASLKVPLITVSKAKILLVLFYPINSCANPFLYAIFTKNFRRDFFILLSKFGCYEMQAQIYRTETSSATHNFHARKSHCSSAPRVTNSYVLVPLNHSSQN
The experiment in a line: In vitro inhibition against maximum response evoked by cAMP in rat GFSHR-17 granulosa cell line. It counts as functional. Summed up:
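Granulosa cell line GFSHR-17, stably expressing rat FSH receptor, incubated with FSH plus test compound; read-out is inhibition of FSH-induced cAMP production, reported as IC50.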
`CC(=O)N1c2ccc(NC(=O)c3ccc(-c4ccccc4)cc3)cc2C(C)(c2ccccc2)CC1(C)C` (stereo in doubt; 10) gave an IC50 of 540 nM.

For another experiment, the target named is T2, Follicle-stimulating hormone receptor (Homo sapiens, UniProt P23945).
T2 sequence (P23945 whole entry): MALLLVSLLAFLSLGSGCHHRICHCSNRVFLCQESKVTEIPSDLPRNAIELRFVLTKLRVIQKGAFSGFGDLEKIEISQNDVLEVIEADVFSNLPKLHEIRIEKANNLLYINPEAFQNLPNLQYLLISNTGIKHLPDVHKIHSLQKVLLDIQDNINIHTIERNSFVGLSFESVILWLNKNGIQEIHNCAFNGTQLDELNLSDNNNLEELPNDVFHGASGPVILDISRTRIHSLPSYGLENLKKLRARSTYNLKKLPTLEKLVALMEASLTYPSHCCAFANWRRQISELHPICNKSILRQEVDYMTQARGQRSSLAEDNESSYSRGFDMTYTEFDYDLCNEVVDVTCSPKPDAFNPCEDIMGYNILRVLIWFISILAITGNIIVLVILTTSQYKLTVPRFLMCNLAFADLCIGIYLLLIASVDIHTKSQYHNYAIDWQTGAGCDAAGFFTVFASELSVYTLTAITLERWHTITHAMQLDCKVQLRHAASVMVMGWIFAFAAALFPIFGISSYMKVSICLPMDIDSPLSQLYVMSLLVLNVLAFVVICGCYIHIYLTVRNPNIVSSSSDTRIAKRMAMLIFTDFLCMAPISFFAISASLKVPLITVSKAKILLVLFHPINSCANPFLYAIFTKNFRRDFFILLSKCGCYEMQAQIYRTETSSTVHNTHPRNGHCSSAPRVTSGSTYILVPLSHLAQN
The experiment in a line: In vitro inhibition of maximum response on CHO-K1 cells expressing human Follicle stimulating hormone receptor. It is filed as functional, cell-based. Summed up: (§1)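 Antagonist-mode assay in CHO cells expressing human FSH receptor with a luciferase reporter: cells are stimulated with FSH and test compound is added. IC50 values come from duplicate measurements and represent at least two independent experiments; the SD of pIC50 is typically below 0.2. Compounds are scored "n.a." (not active) where no antagonism is seen.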
For `CC(=O)N1c2ccc(NS(=O)(=O)Cc3ccccc3)cc2C(C)(c2ccccc2)CC1(C)C` (stereo not given), the half-inhibitory concentration (IC50) was determined as 2800 nM.

`CC(=O)N1c2ccc(NC(=O)c3ccc(-c4ccccc4)cc3)cc2C(C)(c2ccccc2)CC1(C)C` (stereo in doubt; 10) displayed a 50% inhibitory concentration (IC50) of 28 nM.

Regarding `CC(=O)N1c2ccc(NC(=O)c3ccccc3-c3ccccc3)cc2C(C)(c2ccccc2)CC1(C)C` (stereo not given), half-maximal inhibition (IC50) required 25 nM.

Regarding `CC(=O)N1c2ccc(OC(=O)c3ccc(-c4ccccc4)cc3)cc2C(C)(c2ccccc2)CC1(C)C` (stereo not given), the IC50 was determined as 54 nM.

With `CC(=O)N1c2ccc(NC(=O)c3ccc(Cl)cc3)cc2C(C)(c2ccccc2)CC1(C)C` (stereo not given), the IC50 came to 31 nM.

`CC(=O)N1c2ccc(NC(=O)c3ccc(-c4ccccc4)cc3)cc2C(C)(c2ccc(O)cc2)CC1(C)C` (stereo not given) came in with an IC50 of 240 nM.

`CC(=O)N1c2ccc(OCc3ccc(-c4ccccc4)cc3)cc2C(C)(c2ccccc2)CC1(C)C` (stereo not given) registered a concentration for half-maximal inhibition (IC50) of 166 nM.

Compound `COc1cc(NC(=O)c2ccc(-c3ccccc3)cc2)cc2c1N(C(C)=O)C(C)(C)CC2(C)c1ccccc1` (stereo not given) gave an IC50 of 30 nM.

As to `CCCc1ccc(C(=O)Nc2ccc3c(c2)C(C)(c2ccccc2)CC(C)(C)N3C(C)=O)cc1` (stereo not given), it took 5 nM to reach half-maximal inhibition (IC50). Compared with the last compound, the IC50 is about 6-fold lower.

The compound `CC(=O)N1c2ccc(NC(=O)c3cccc(-c4ccccc4)c3)cc2C(C)(c2ccccc2)CC1(C)C` (stereo not given) yielded a half-maximal inhibitory concentration (IC50) of 9 nM.

As to `COc1ccccc1C1(C)CC(C)(C)N(C(C)=O)c2ccc(NC(=O)c3ccc(-c4ccccc4)cc3)cc21` (stereo not given), half-maximal inhibition (IC50) was put at 170 nM.

For the compound `CC(=O)N1c2ccc(NC(=O)c3ccc(-c4ccccc4)cc3)cc2C(C)(c2ccc(C)cc2)CC1(C)C` (stereo not given), the IC50 amounted to 50 nM.

On to `CC(=O)N1c2ccc(NC(=O)c3ccco3)cc2C(C)(c2ccccc2)CC1(C)C` (stereo not given), for which 27 nM corresponded to half-maximal inhibition (IC50). This IC50 lies about 1.9-fold lower than the previous one.

Compound `CC(=O)N1c2cc(C)c(NC(=O)c3ccc(-c4ccccc4)cc3)cc2C(C)(c2ccccc2)CC1(C)C` (stereo not given) had a half-inhibitory concentration (IC50) of 5 nM. This IC50 is about 5.4-fold lower than that of the compound before.

`CC(=O)N1c2ccc(NC(=O)Nc3ccccc3)cc2C(C)(c2ccccc2)CC1(C)C` (stereo not given) registered an IC50 of 580 nM.

The compound `CC(=O)N1c2ccc(NC(=O)c3ccc(-c4ccccc4)cc3)cc2C(C)(c2ccccc2)CC1(C)C` (single isomer, unassigned; isomer II) showed an IC50 of 4 nM.

For `CC(=O)N1c2ccc(NC(=O)COC(C)(C)C)cc2C(C)(c2ccccc2)CC1(C)C` (stereo not given), the midpoint of inhibition, the IC50, lay at 76 nM.

In the case of `COc1ccc(CCNC(=O)c2ccc3c(c2)C(C)(c2ccccc2)CC(C)(C)N3C(C)=O)cc1` (stereo not given), the IC50 worked out at 1880 nM.

The compound `CC(=O)N1c2ccc(NC(=O)c3ccc(C(F)(F)F)cc3)cc2C(C)(c2ccccc2)CC1(C)C` (stereo not given) returned a 50% inhibitory concentration (IC50) of 7 nM.

`CC(=O)N1c2ccc(NCc3ccc(C(C)(C)C)cc3)cc2C(C)(c2ccccc2)CC1(C)C` (stereo not given) came in with an IC50 of 930 nM.

In another experiment the target is T2, Follicle-stimulating hormone receptor. The experiment in a line: Effective concentration for maximum response on CHO-K1 cells expressing human Follicle stimulating hormone receptor. It counts as functional, cell-based.
In the case of `CC(=O)N1c2ccc(N)cc2C(C)(c2ccccc2)CC1(C)C` (stereo not given), the EC50 turned out to be 4400 nM.

For the next experiment, the species on record is Mus musculus. The experiment in a line: Inhibition of follicle growth (ovulation) in mouse at 10 uM concentration. It counts as functional. The method, boiled down: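 Ex vivo culture of immature mouse follicles in the presence of FSH, with or without test compound at 10 µM. Follicle growth is compared with FSH-only follicles, and ovulation is scored as % ovulated follicles.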
`CC(=O)N1c2ccc(NC(=O)c3ccc(-c4ccccc4)cc3)cc2C(C)(c2ccccc2)CC1(C)C` (stereo in doubt; 10) had an Inhibition of 78%.

The target of a further experiment is T2, Follicle-stimulating hormone receptor. Put plainly: In vitro inhibition of maximum response on CHO-K1 cells expressing human Follicle stimulating hormone receptor; Not active. It counts as functional, cell-based. Summed up: as §1
`CC(=O)N1c2ccc(NC(=O)c3ccc(-c4ccccc4)cc3)cc2C(C)(c2ccccc2)CC1(C)C` (single isomer, unassigned; isomer I): the 50% inhibitory concentration (IC50) result is “Not Active”.

As to `CC(=O)N1c2ccc(CNc3ccc(-c4ccccc4)cc3)cc2C(C)(c2ccccc2)CC1(C)C` (stereo not given), the concentration for half-maximal inhibition (IC50) entry is given as “Not Active”.

The target in another experiment is T3, Follicle-stimulating hormone receptor (Homo sapiens) (UniProt P23945).
T3 sequence (whole entry): T2 sequence (P23945 whole entry)
The experiment in a line: In vitro inhibition of maximum response on CHO-K1 cells expressing human Follicle stimulating hormone receptor at 1E-5M. It counts as functional, cell-based.
`CC(=O)N1c2ccc(C(=O)Nc3ccc(-c4ccccc4)cc3)cc2C(C)(c2ccccc2)CC1(C)C` (stereo not given) returned an inhibition of 44%.

The compound `CC(=O)N1c2ccc(OCCc3ccccc3)cc2C(C)(c2ccccc2)CC1(C)C` (stereo not given) showed an inhibition of 80%.

The compound `CC(=O)N1c2ccc(NC(=O)c3ccc(-c4ccc(C(C)(C)C)cc4)cc3)cc2C(C)(c2ccccc2)CC1(C)C` (stereo not given) displayed an inhibition of 74%.

Compound `CC(=O)N1c2ccc(C(=O)NCc3cccs3)cc2C(C)(c2ccccc2)CC1(C)C` (stereo not given) yielded an inhibition of 25%.

The target of another experiment is T2, Follicle-stimulating hormone receptor. The experiment in a line: In vitro inhibition of maximum response evoked by cAMP on CHO-K1 cells expressing human Follicle stimulating hormone receptor. It counts as functional, cell-based. The method, boiled down:
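CHO cells stably expressing human FSH receptor, run in antagonist mode. The natural ligand FSH stimulates the receptor and the test compound is added. FSH-induced cAMP production is measured as the functional read-out in place of luciferase, and an IC50 is derived.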
The compound `CC(=O)N1c2ccc(NC(=O)c3ccc(-c4ccccc4)cc3)cc2C(C)(c2ccccc2)CC1(C)C` (stereo in doubt; 10) had an IC50 of 10 nM.

A word on the IC50: it is the concentration needed to halve the response being measured. A low value points to higher potency. By EC50 is commonly meant the concentration giving half of the maximal effect. A low value points to an effect from little substance. One may read the Inhibition as the drop in the measured response relative to a control, in per cent. Usually inhibition stands for the drop in the measured response relative to a control, in per cent.
